Screening data (PubChem BioAssay)
FLuc inhib CS – firefly luciferase enzyme inhibitors, primary screen, artefact control for luciferase-based inhibitor screens, biochemical, luminescence, ATPLite. Luciferin 4-monooxygenase (Photinus pyralis), P08659. 10 min. inhibition, % at 10 µM. 1.5% of 200,000 active. AID 1006, 2008;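 active = inhibition above about 50% when tested at 10 µM, limit read from the data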
Target sequence (P08659 whole entry, looked up): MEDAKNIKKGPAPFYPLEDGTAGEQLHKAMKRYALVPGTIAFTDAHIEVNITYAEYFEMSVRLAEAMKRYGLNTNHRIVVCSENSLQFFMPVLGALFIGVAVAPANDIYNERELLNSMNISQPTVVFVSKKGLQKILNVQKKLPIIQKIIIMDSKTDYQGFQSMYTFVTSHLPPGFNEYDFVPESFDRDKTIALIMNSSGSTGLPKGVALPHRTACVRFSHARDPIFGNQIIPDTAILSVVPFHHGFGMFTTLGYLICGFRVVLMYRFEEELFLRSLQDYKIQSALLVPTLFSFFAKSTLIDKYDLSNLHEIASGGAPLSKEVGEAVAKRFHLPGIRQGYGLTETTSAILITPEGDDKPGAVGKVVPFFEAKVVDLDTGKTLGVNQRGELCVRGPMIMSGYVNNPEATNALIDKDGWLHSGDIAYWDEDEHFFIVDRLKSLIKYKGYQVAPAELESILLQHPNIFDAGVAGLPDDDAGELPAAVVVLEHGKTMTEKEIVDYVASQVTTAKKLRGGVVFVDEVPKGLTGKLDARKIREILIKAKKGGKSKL
NF-kB neuron act – activators of NF-kB expression in neurons, primary screen, cell-based, HTS | human neuronal cells, NF-kB reporter expression; stronger effect = higher value | fold change at 12.5 µM | 1.6% of 190,000 active; in the data active = fold change above about 3.3
STAT1 act – STAT1 signaling activators, primary screen, cell-based, HTS, luciferase reporter; activation (% of control), % at 5.5 µM; 2.6% of 200,000 active; NIH 3T3 STAT1-luciferase reporter, IFN-gamma, luminescence; 100% = IFN-gamma alone, no compound;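 active = activation above the screen-wide mean activation plus 3 SD, cut at about 130% in these data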
Pf gamet viab – late stage P. falciparum gametocyte viability inhibitors, primary screen, ATP luminescence, HTS. AID 743093, 2013. P. falciparum stage V gametocytes, 24 h. 0.065% of 150,000 active. inhibition, % at 10.9 µM;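 active = inhibition above the mean plus 3 SD of compounds within the control limits, set per campaign, cut at about 38% in these data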
APP 5'UTR act – activators of APP 5'UTR luciferase reporter, primary screen, SH-SY5Y cells; SH-SY5Y APP 5'UTR luciferase reporter, luminescence; zero percent = DMSO vehicle wells; activation, % at 2 µM; 1% of 190,000 active;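 active = activation above a set limit, based on mean plus 3 SD of controls, cut at about 140% in these data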
FLuc stim CS – FLuc activators, initial screening, artefact control for FLuc-dependent activation tests, biochemical, ATPlite luminescence. activation factor at 10 µM. AID 1027, 2008. 200,000 tested, under 10 active. ATPlite luciferase biochemical, 10 min; 0 = ATP-free wells, 1 = DMSO control;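 active = luciferase activation factor, scaled between plate controls, of at least 2 with compound at 10 µM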
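Assay system – cell-free luciferase reagent · Medium – PBS-based ATP solution · Dosing – test compounds dosed from 2 mM stocks in 100% DMSO · Timing – 10 min, room temperature · Technique – light output (luminescence) · Measure – luminescence gain marking luciferase activators · Controls – No-ATP low control, compound-free enzyme-plus-ATP high control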
A number is an active result; - = inactive; . = no result shown. Shown are actives, neighbours in structure and some others; about 3.5% of the full set was active somewhere.

SMILES	FLuc inhib CS	NF-kB neuron act	STAT1 act	Pf gamet viab	APP 5'UTR act	FLuc stim CS
COc1ccc(CNC(=O)COc2ccc(C)nc2[N+](=O)[O-])cc1	-	-	-	.	-	-
Fc1ccc(-c2ncc3ccccn23)cc1	-	-	-	-	-	-
O=c1nc(Nc2ccc(OCc3ccccc3)cc2)sc2ncccc12	-	-	-	-	-	-
CC(Sc1nc(-c2ccccc2)cc(C(F)(F)F)n1)C(=O)N1CCC(C(N)=O)CC1 (centres undefined)	-	-	-	.	-	-
Cc1ccc(/C=N\NC(=O)c2csnn2)cc1	66	-	134	-	-	-
O=C(NCCc1ccc(Cl)cc1)c1cnc2n(c1=O)CCS2	-	.	.	.	.	-
CCN(CC)c1ccc2cc(C(N)=O)c(=N)oc2c1	-	-	-	.	-	-
Cc1ccc(NC(=O)CCn2nnc3ccccc32)cc1	-	-	130.5	-	-	-
CCCCn1ccnc1C(=O)c1ccc(S(=O)(=O)N2CCCC2)cc1	.	.	.	-	.	.
C#CCN1C(=O)S/C(=C\c2ccc(N3CCOCC3)cc2C)C1=O	-	-	132	-	-	-
COCC(=O)Nc1ccc(Br)cc1C	-	-	-	39	-	-
CC(=O)c1ccc(Nc2ccc(-c3ccccc3C)nn2)cc1	-	-	144	-	-	-
Cc1cc(=O)c2cc(NC(=O)c3ccccc3Cl)ccc2[nH]1	.	.	.	-	.	.
Cc1ccccc1-c1nnc(-c2ccc(Cl)cc2)o1	-	4.1	138	.	-	-
CC(C)c1ccc2c(c1)C1(NN=C(c3ccccc3)S1)C(=O)N2 (centres undefined)	-	-	129	.	-	-
CC(C)CNC(=O)COC(=O)c1ccc(F)cc1Cl	-	-	-	-	-	-
CCc1ccccc1C1C(=O)c2ccccc2C1=O	.	.	.	-	.	.
CCC1COCCS(=O)(=O)N1Cc1ccccc1C (centres undefined)	.	.	.	-	.	.
c1cncc(-c2noc(-c3cccc4ccccc34)n2)c1	-	-	-	.	-	-
COc1ccc(CCN2C(=O)NC(NS(=O)(=O)c3ccc(N)cc3)(C(F)(F)F)C2=O)cc1OC (centres undefined)	-	-	-	.	-	-
CN(C(=O)c1ccco1)c1nc(-c2ccccc2)cs1	.	.	.	-	.	.
Cc1ccc2[nH]c(=O)c(CN(CCCN(C)C)C(=O)Nc3ccc(F)cc3)cc2c1	-	-	-	.	-	-
COc1ccccc1NC(=O)CSc1nnc(-c2ccoc2C)n1CC1CCCO1 (centres undefined)	-	-	-	.	-	-
CCC(=O)Nc1cccc(NC(=S)NC(=O)c2ccc(C)cc2)c1	-	-	145	-	-	-
COC(=O)C(NS(C)(=O)=O)(c1c(C)[nH]c2ccccc12)C(F)(F)F (centres undefined)	-	-	-	-	-	-
SMILES	FLuc inhib CS	NF-kB neuron act	STAT1 act	Pf gamet viab	APP 5'UTR act	FLuc stim CS
Cc1ccc(OCC(=O)NCc2ccccn2)c(Br)c1	-	-	141	-	-	-
Fc1ccc(-n2nnc(-c3ccccc3Cl)n2)cc1	.	.	.	-	.	.
Cc1cc(NC(=O)c2noc3c2CCc2ccccc2-3)no1	-	-	.	.	.	-
CCN=c1scc(C)n1/N=C/c1ccsc1	-	3.6	150	.	-	-
CSc1ccc(S(=O)(=O)N2c3ccccc3CC2C)cc1 (centres undefined)	.	.	.	-	.	.
CC1CN(C(=S)SCCN2Cc3ccccc3C2=O)CC(C)O1 (centres undefined)	-	-	-	-	-	-
COc1cc(/C(C)=N/Nc2ccc(C(=O)O)cc2)cc(OC)c1OC	-	-	-	-	-	-
COc1ccc(-c2cc3nc4c(c(=O)n3[nH]2)CCC4)cc1	52	-	-	-	-	-
COC(=O)c1c(NC(=O)Nc2ccc(Cl)cc2)sc(C)c1C	-	-	-	-	.	-
CCCN1C(=O)S/C(=C\c2ccc(N3CCOCC3)cc2C)C1=O	-	-	-	.	-	-
CN=c1scc(C)n1/N=C/c1ccc(O)c(O)c1O	97	-	-	-	-	-
O=[N+]([O-])c1ccccc1-c1cc(-c2ccccc2O)n[nH]1	-	-	-	-	-	-
O=C1CN(C(=O)c2ccc(Cl)c([N+](=O)[O-])c2)c2ccccc2N1	.	.	.	-	.	.
Cc1ccc(OCC(=O)O)c(-n2nc3ccccc3n2)c1	-	-	-	.	-	-
Cc1cc(C(F)(F)F)nc(CCNCc2c(C(=O)N3CCCC3)nc3ccccn23)n1	-	-	-	-	-	-
CN(C)/C=C/C(=O)c1cnc(-c2cccc(Cl)c2)s1	-	-	138	-	-	-
Cc1nc2ccc(-c3nc4ccccc4[nH]3)cc2[nH]1	77	3.5	-	-	155	-
CSc1nc(C)cc(-n2ccc(=O)[nH]c2=O)n1	-	-	-	-	-	-
Cc1cc(/C=C2\SC(N)=NC2=O)c(C)n1-c1ccccc1	83	-	-	.	.	-
Nc1nn(-c2cccc(F)n2)cc1-c1ccc(Cl)cc1	57	12	-	-	251	-
Fc1ccc(-c2cn3cc(C(F)(F)F)cc(Cl)c3n2)cc1	-	7.3	139	-	168	-
CCOc1ccc(NC(=O)c2cnsn2)cc1	61	3.5	-	-	153	-
Cc1ccccc1/C=C\c1nc2ccccc2c(=O)[nH]1	56	4.4	-	-	164	-
CC(=O)Nc1ccc(NC(=O)c2ccco2)cc1	-	-	-	-	-	-
CC(C)CNC(=O)c1ccc2c(c1)C(=O)N(Cc1ccco1)C2=O	.	.	.	-	.	.
SMILES	FLuc inhib CS	NF-kB neuron act	STAT1 act	Pf gamet viab	APP 5'UTR act	FLuc stim CS
O=C1CC(/C=C/c2ccccc2)=Nc2ccccc2N1	-	4	142	.	-	-
COCCn1c(SCC(=O)/C=C2\N(C)c3ccccc3C2(C)C)nnc1-c1ccncc1	-	-	-	-	-	-
COc1ccc(CNC(=O)c2ccc(C(C)(C)C)cc2)cc1	-	-	138	-	-	-
COc1ccc(C(=O)NNC(=O)c2ccccn2)cc1	97	-	-	.	-	-
CCOC(=O)Cc1csc(NC(=S)NC(=O)c2ccc(C)cc2)n1	80	-	-	-	-	-
Cc1ccc(O)c(-c2cc(-c3cccc(F)c3)n[nH]2)c1	-	5	-	.	-	-
CCCCC(=O)Nc1ccc(C(=O)NCCc2ccc(S(N)(=O)=O)cc2)cc1	-	-	-	-	-	-
CC(=O)N1c2c(cc(Br)cc2S(=O)(=O)N2CCN(C(=O)c3ccco3)CC2)CC1C (centres undefined)	-	-	-	-	-	-
O=C(/C=C/c1cccc([N+](=O)[O-])c1)Nc1ccc(Cl)cn1	-	-	-	-	-	-
COc1ccc(C(=O)OCc2csc(C)n2)c(O)c1	-	-	139	-	-	-
CC(C)C(C(=O)NC1=NCCS1)c1ccc(Cl)cc1 (centres undefined)	-	-	-	-	-	-
O=c1c(C(c2ccccc2)c2c(O)nc3n(c2=O)CCS3)c(O)nc2n1CCS2	-	-	-	-	-	-
Cc1cc(/C=C2/C(=N)N3C(=NC2=O)SN=C3S(C)(=O)=O)c(C)n1-c1ccccc1F	93	-	-	-	-	-
